{
  "source": "ChEMBL document CHEMBL4138242",
  "about": "“Synthesis and antibacterial evaluation of novel cationic chalcone derivatives possessing broad spectrum antibacterial activity” (Eur J Med Chem, 2018)",
  "note": "Calls of active or inactive are those of the source. The rule behind the calls is not given here.",
  "data": [
    {"test_system": "Klebsiella pneumoniae", "assay": "Antibacterial activity against drug-resistant carbapenemase producing Klebsiella pneumoniae clinical isolate KP-14-3 after 16 to 20 hrs by broth microdilution method", "type": "functional", "procedure,_shortened": "(§1)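 CLSI broth microdilution in Mueller-Hinton broth. A 4-6 h culture was diluted to about 10⁶ CFU/mL and mixed 1:1 with compound dilutions prepared at 256 to 0.5 µg/mL from aqueous stocks. Plates were incubated at 37 °C for 16-20 h and read visually for MIC. Each concentration was run in duplicate, and the experiment was repeated at least twice. Vancomycin and meropenem were comparators.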", "units": {"MIC": "µg/mL"}, "values": [
      {"smiles": "CCCCCCCC[N+](C)(C)CC(=O)Nc1ccc(C(=O)/C=C/c2ccccc2C(F)(F)F)cc1.[Cl-]", "MIC": 8}
    ]},
    {"test_system": "Escherichia coli", "assay": "Antibacterial activity against drug-resistant NDM1 producing Escherichia coli clinical isolate EC-13-49 after 16 to 20 hrs by broth microdilution method", "type": "functional", "procedure,_shortened": "as §1", "units": {"MIC": "µg/mL"}, "values": [
      {"smiles": "CCCCCCCC[N+](C)(C)CC(=O)Nc1ccc(C(=O)/C=C/c2ccccc2C(F)(F)F)cc1.[Cl-]", "MIC": 8}
    ]},
    {"test_system": "Escherichia coli", "assay": "Induction of cytoplasmic membrane depolarization in Escherichia coli ATCC 25922 at 10 to 20 ug/ml measured every 2 mins for 12 mins by DiSC35 dye-based fluorescence assay", "type": "functional, organism-based", "procedure,_shortened": "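Mid-log cells (~10⁸ CFU/mL) were suspended in PBS (S. aureus) or HEPES/glucose/KCl with EDTA (E. coli). They were preloaded with DiSC3(5) for 30 min (S. aureus) or 40 min (E. coli), and baseline fluorescence was read for 8 min. Compound was added to 20 µg/mL final, and fluorescence (ex 622/em 670 nm) was read every 2 min for 12 min. Water served as control.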", "values": [
      {"smiles": "CCCCCCCC[N+](C)(C)CC(=O)Nc1ccc(C(=O)/C=C/c2ccccc2C(F)(F)F)cc1.[Cl-]", "Activity": "Active"}
    ]},
    {"test_system": "Staphylococcus aureus", "assay": "Antibacterial activity against methicillin-resistant Staphylococcus aureus clinical isolate 0906202 after 16 to 20 hrs by broth microdilution method", "type": "functional", "procedure,_shortened": "as §1", "units": {"MIC": "µg/mL"}, "values": [
      {"smiles": "CCCCCCCC[N+](C)(C)CC(=O)Nc1ccc(C(=O)/C=C/c2ccccc2C(F)(F)F)cc1.[Cl-]", "MIC": 1}
    ]},
    {"test_system": "Staphylococcus aureus", "assay": "Antibacterial activity against methicillin-resistant Staphylococcus aureus clinical isolate 1105183 cono7 after 16 to 20 hrs by broth microdilution method", "type": "functional", "procedure,_shortened": "as §1", "units": {"MIC": "µg/mL"}, "values": [
      {"smiles": "CCCCCCCC[N+](C)(C)CC(=O)Nc1ccc(C(=O)/C=C/c2ccccc2C(F)(F)F)cc1.[Cl-]", "MIC": 1}
    ]},
    {"test_system": "Escherichia coli", "assay": "Antibacterial activity against drug-resistant NDM1 producing Escherichia coli clinical isolate CF-13-61 after 16 to 20 hrs by broth microdilution method", "type": "functional", "procedure,_shortened": "as §1", "units": {"MIC": "µg/mL"}, "values": [
      {"smiles": "CCCCCCCC[N+](C)(C)CC(=O)Nc1ccc(C(=O)/C=C/c2ccccc2C(F)(F)F)cc1.[Cl-]", "MIC": 4}
    ]},
    {"test_system": "Escherichia coli", "assay": "Induction of inner membrane permeabilization in Escherichia coli ATCC 25922 at 10 to 20 ug/ml measured every 2 mins for 12 mins by propidium iodide staining-based fluorescence assay", "type": "functional, organism-based", "procedure,_shortened": "(§2)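 Mid-log cells (~10⁸ CFU/mL) were suspended in PBS (S. aureus) or HEPES/glucose/KCl (E. coli). They were preincubated with propidium iodide for 30 min (S. aureus) or 40 min (E. coli), and baseline fluorescence was read for 8 min. Compound was added to 20 µg/mL final, and fluorescence (ex 535/em 617 nm) was read every 2 min for 12 min.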", "values": [
      {"smiles": "CCCCCCCC[N+](C)(C)CC(=O)Nc1ccc(C(=O)/C=C/c2ccccc2C(F)(F)F)cc1.[Cl-]", "Activity": "Active"}
    ]},
    {"test_system": "Klebsiella pneumoniae", "assay": "Antibacterial activity against drug-resistant carbapenemase producing Klebsiella pneumoniae clinical isolate KP-14-18 after 16 to 20 hrs by broth microdilution method", "type": "functional", "procedure,_shortened": "as §1", "units": {"MIC": "µg/mL"}, "values": [
      {"smiles": "CCCCCCCC[N+](C)(C)CC(=O)Nc1ccc(C(=O)/C=C/c2ccccc2C(F)(F)F)cc1.[Cl-]", "MIC": 16}
    ]},
    {"test_system": "Klebsiella pneumoniae", "assay": "Antibacterial activity against drug-resistant carbapenemase producing Klebsiella pneumoniae clinical isolate KP-14-8 after 16 to 20 hrs by broth microdilution method", "type": "functional", "procedure,_shortened": "as §1", "units": {"MIC": "µg/mL"}, "values": [
      {"smiles": "CCCCCCCC[N+](C)(C)CC(=O)Nc1ccc(C(=O)/C=C/c2ccccc2C(F)(F)F)cc1.[Cl-]", "MIC": 8}
    ]},
    {"test_system": "Escherichia coli", "assay": "Antibacterial activity against drug-resistant NDM1 producing Escherichia coli clinical isolate 1460 after 16 to 20 hrs by broth microdilution method", "type": "functional", "procedure,_shortened": "as §1", "units": {"MIC": "µg/mL"}, "values": [
      {"smiles": "CCCCCCCC[N+](C)(C)CC(=O)Nc1ccc(C(=O)/C=C/c2ccccc2C(F)(F)F)cc1.[Cl-]", "MIC": 8}
    ]},
    {"test_system": "Klebsiella pneumoniae", "assay": "Antibacterial activity against drug-resistant carbapenemase producing Klebsiella pneumoniae clinical isolate KP-14-1 after 16 to 20 hrs by broth microdilution method", "type": "functional", "procedure,_shortened": "as §1", "units": {"MIC": "µg/mL"}, "values": [
      {"smiles": "CCCCCCCC[N+](C)(C)CC(=O)Nc1ccc(C(=O)/C=C/c2ccccc2C(F)(F)F)cc1.[Cl-]", "MIC": "> 128"}
    ]},
    {"test_system": "Klebsiella pneumoniae", "assay": "Antibacterial activity against drug-resistant carbapenemase producing Klebsiella pneumoniae clinical isolate KP-14-45 after 16 to 20 hrs by broth microdilution method", "type": "functional", "procedure,_shortened": "as §1", "units": {"MIC": "µg/mL"}, "values": [
      {"smiles": "CCCCCCCC[N+](C)(C)CC(=O)Nc1ccc(C(=O)/C=C/c2ccccc2C(F)(F)F)cc1.[Cl-]", "MIC": 8}
    ]},
    {"test_system": "Staphylococcus aureus", "assay": "Antibacterial activity against methicillin-resistant Staphylococcus aureus clinical isolate 1208143 after 16 to 20 hrs by broth microdilution method", "type": "functional", "procedure,_shortened": "as §1", "units": {"MIC": "µg/mL"}, "values": [
      {"smiles": "CCCCCCCC[N+](C)(C)CC(=O)Nc1ccc(C(=O)/C=C/c2ccccc2C(F)(F)F)cc1.[Cl-]", "MIC": 1}
    ]},
    {"test_system": "Staphylococcus aureus", "assay": "Antibacterial activity against methicillin-resistant Staphylococcus aureus clinical isolate 1207007 after 16 to 20 hrs by broth microdilution method", "type": "functional", "procedure,_shortened": "as §1", "units": {"MIC": "µg/mL"}, "values": [
      {"smiles": "CCCCCCCC[N+](C)(C)CC(=O)Nc1ccc(C(=O)/C=C/c2ccccc2C(F)(F)F)cc1.[Cl-]", "MIC": 2}
    ]},
    {"test_system": "Klebsiella pneumoniae", "assay": "Antibacterial activity against drug-resistant carbapenemase producing Klebsiella pneumoniae clinical isolate KP-13-55 after 16 to 20 hrs by broth microdilution method", "type": "functional", "procedure,_shortened": "as §1", "units": {"MIC": "µg/mL"}, "values": [
      {"smiles": "CCCCCCCC[N+](C)(C)CC(=O)Nc1ccc(C(=O)/C=C/c2ccccc2C(F)(F)F)cc1.[Cl-]", "MIC": 16}
    ]},
    {"test_system": "Escherichia coli", "assay": "Antibacterial activity against drug-resistant NDM1 producing Escherichia coli clinical isolate Ecl-14-58 after 16 to 20 hrs by broth microdilution method", "type": "functional", "procedure,_shortened": "as §1", "units": {"MIC": "µg/mL"}, "values": [
      {"smiles": "CCCCCCCC[N+](C)(C)CC(=O)Nc1ccc(C(=O)/C=C/c2ccccc2C(F)(F)F)cc1.[Cl-]", "MIC": 8}
    ]},
    {"test_system": "Klebsiella pneumoniae", "assay": "Antibacterial activity against drug-resistant carbapenemase producing Klebsiella pneumoniae clinical isolate KP-14-5 after 16 to 20 hrs by broth microdilution method", "type": "functional", "procedure,_shortened": "as §1", "units": {"MIC": "µg/mL"}, "values": [
      {"smiles": "CCCCCCCC[N+](C)(C)CC(=O)Nc1ccc(C(=O)/C=C/c2ccccc2C(F)(F)F)cc1.[Cl-]", "MIC": 8}
    ]},
    {"test_system": "Staphylococcus aureus", "assay": "Antibacterial activity against methicillin-resistant Staphylococcus aureus clinical isolate 1104060 after 16 to 20 hrs by broth microdilution method", "type": "functional", "procedure,_shortened": "as §1", "units": {"MIC": "µg/mL"}, "values": [
      {"smiles": "CCCCCCCC[N+](C)(C)CC(=O)Nc1ccc(C(=O)/C=C/c2ccccc2C(F)(F)F)cc1.[Cl-]", "MIC": 16}
    ]},
    {"test_system": "Enterococcus faecalis", "assay": "Antibacterial activity against Enterococcus faecalis ATCC 29212 after 16 to 20 hrs by broth microdilution method", "type": "functional", "procedure,_shortened": "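Broth microdilution per CLSI. Bacteria grown 4-6 h (about 10⁸ CFU/mL), then diluted to about 10⁶ CFU/mL. Medium: Mueller-Hinton broth, except Luria-Bertani broth for E. coli. Compounds in sterile water, twofold series 256-0.5 µg/mL, mixed 1:1 with inoculum, 37 °C for 16-20 h. MIC is the lowest concentration without visible growth. Duplicate wells; experiment repeated at least twice.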", "units": {"MIC": "µg/mL"}, "values": [
      {"smiles": "CCCCCCCC[N+](C)(C)CC(=O)Nc1ccc(C(=O)/C=C/c2ccccc2C(F)(F)F)cc1.[Cl-]", "MIC": 4}
    ]},
    {"test_system": "Staphylococcus aureus", "assay": "Antibacterial activity against methicillin-resistant Staphylococcus aureus clinical isolate 20131012632sau after 16 to 20 hrs by broth microdilution method", "type": "functional", "procedure,_shortened": "as §1", "units": {"MIC": "µg/mL"}, "values": [
      {"smiles": "CCCCCCCC[N+](C)(C)CC(=O)Nc1ccc(C(=O)/C=C/c2ccccc2C(F)(F)F)cc1.[Cl-]", "MIC": 4}
    ]},
    {"test_system": "Staphylococcus aureus", "assay": "Induction of inner membrane permeabilization in Staphylococcus aureus ATCC 29213 at 10 to 20 ug/ml measured every 2 mins for 12 mins by propidium iodide staining-based fluorescence assay", "type": "functional, organism-based", "procedure,_shortened": "as §2", "values": [
      {"smiles": "CCCCCCCC[N+](C)(C)CC(=O)Nc1ccc(C(=O)/C=C/c2ccccc2C(F)(F)F)cc1.[Cl-]", "Activity": "Active"}
    ]}
  ]
}
